{"data": "Experimental data pooled from the literature", "target": "Serine/threonine-protein kinase Sgk3 (SGK3, Homo sapiens, UniProt Q96BR1)", "Residues used in one study (Q96BR1 1-496)": "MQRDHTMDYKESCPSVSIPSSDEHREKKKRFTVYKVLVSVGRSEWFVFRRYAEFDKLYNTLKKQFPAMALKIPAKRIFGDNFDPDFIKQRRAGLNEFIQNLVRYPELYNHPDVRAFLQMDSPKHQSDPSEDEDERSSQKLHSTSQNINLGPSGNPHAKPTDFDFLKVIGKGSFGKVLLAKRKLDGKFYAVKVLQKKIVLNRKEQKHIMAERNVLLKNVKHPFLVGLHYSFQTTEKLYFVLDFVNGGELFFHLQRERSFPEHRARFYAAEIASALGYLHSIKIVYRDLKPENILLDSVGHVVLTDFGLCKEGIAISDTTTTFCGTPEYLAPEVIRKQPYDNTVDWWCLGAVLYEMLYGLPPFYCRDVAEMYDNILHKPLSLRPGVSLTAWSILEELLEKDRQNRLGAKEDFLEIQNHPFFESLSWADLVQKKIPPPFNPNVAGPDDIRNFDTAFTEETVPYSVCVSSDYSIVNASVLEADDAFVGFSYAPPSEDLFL", "note": "Protocols differ between the studies behind these lines."}
{"SMILES": "COc1ccnn2ncc(-c3ccnc(N(C)C)n3)c12", "observed": "binding", "tested at": "1 µM", "remaining binding": "95%"}
{"SMILES": "COc1ncc2cc3ccccc3nc2c1C#N", "observed": "cell-free assay", "method": "competition with immobilised ligand", "tested at": "5 µM", "remaining binding": "100%"}
{"SMILES": "FC(F)(F)Oc1cccc(-c2cnc3ccc(-c4ccncc4)nn23)c1", "observed": "binding", "method": "competition with immobilised ligand", "tested at": "5 µM", "remaining binding": "70%"}
{"SMILES": "Cn1cc(Cl)c2c(Oc3c(F)cc(Nc4cc(Cl)nc(N)n4)cc3F)ccnc21", "observed": "cell-free assay", "method": "competition with immobilised ligand", "tested at": "0.1 µM", "remaining binding": "90%"}
{"SMILES": "CN(c1nccc(-c2cnn3ncccc23)n1)C1CC1", "observed": "binding", "tested at": "1 µM", "remaining binding": "99%"}
{"SMILES": "Nc1ncc2c(n1)-c1c([nH]c3ccc(C#CC4CC4)cc13)CCCC2", "observed": "binding", "method": "competition with immobilised ligand", "tested at": "1 µM", "remaining binding": "100%"}
{"SMILES": "COc1cnc(Nc2cccc(S(N)(=O)=O)c2)nc1N1CCN(c2ccccc2)CC1", "observed": "binding", "method": "competition with immobilised ligand", "tested at": "1 µM", "remaining binding": "72%"}
{"SMILES": "O=C(NCCCN1CCOCC1)c1ccc(Nc2nccc(-c3cc4ccccc4s3)n2)cc1", "observed": "binding", "method": "competition with immobilised ligand", "tested at": "1 µM", "remaining binding": "29%"}
{"SMILES": "CC1CCCN1c1nccc(-c2cnn3ncccc23)n1 (stereo not drawn)", "observed": "binding", "tested at": "1 µM", "remaining binding": "86%"}
{"SMILES": "Cc1c(NC(=O)c2cc(C(N)=O)nc3cc(F)ccc23)c(C(F)(F)F)nn1Cc1ccc(C(C)(C)C)cc1", "observed": "cell-free assay", "method": "competition with immobilised ligand", "tested at": "1 µM", "remaining binding": "94%"}
{"SMILES": "O=C(Nc1c[nH]nc1C(=O)NC1CCNCC1)c1cc(F)cc(F)c1", "observed": "binding", "method": "competition with immobilised ligand", "tested at": "1 µM", "remaining binding": "100%"}
{"SMILES": "COc1cccc(CNC(=O)c2nc3scc(COCc4ccc(C(=O)O)cc4)c3c(=O)[nH]2)c1", "observed": "cell-free assay", "method": "competition with immobilised ligand", "tested at": "1 µM", "remaining binding": "69.2%"}
{"SMILES": "O=C(c1ccc(Nc2nccc(-c3cc4ccccc4s3)n2)cc1)N1CCC(N2CCCC2)CC1", "observed": "binding", "method": "competition with immobilised ligand", "tested at": "1 µM", "remaining binding": "19%"}
{"SMILES": "C[C@@H](c1ccc(-n2cnc3c(N)ncnc32)cc1)N1CCc2nn(C)c(Cc3ccccc3)c2C1=O", "observed": "binding", "method": "competition with immobilised ligand", "tested at": "0.1 µM", "remaining binding": "93%"}
{"SMILES": "Cc1cnn2ncc(-c3ccnc(N(C)C)n3)c2c1", "observed": "binding", "tested at": "1 µM", "remaining binding": "100%"}
{"SMILES": "Cc1noc([C@H]2C[C@@H](c3ccc(C(F)(F)F)cc3)CN(C(=O)N3CCS(=O)(=O)C3)C2)n1", "observed": "cell-free assay", "method": "competition with immobilised ligand", "tested at": "1 µM", "remaining binding": "100%"}
{"SMILES": "O=C(c1ccc(Nc2ncc(Cl)c(-c3cc4ccccc4s3)n2)cc1)N1CCC(N2CCCC2)CC1", "observed": "binding", "method": "competition with immobilised ligand", "tested at": "1 µM", "remaining binding": "5.6%"}
{"SMILES": "N[C@@H]1CCN(c2nccc(-c3cnn4ncccc34)n2)C1", "observed": "binding", "tested at": "1 µM", "remaining binding": "100%"}
{"SMILES": "C[C@H](c1cccc(C#N)c1)n1cc(Cl)cc(C(N)=O)c1=N", "observed": "cell-free assay", "method": "competition with immobilised ligand", "tested at": "1 µM", "remaining binding": "80%"}
{"SMILES": "CN(CCCC(F)(F)F)c1nccc(-c2cnn3ncccc23)n1", "observed": "binding", "tested at": "1 µM", "remaining binding": "97%"}
{"SMILES": "COCCOc1nc(-c2ccc(Cl)nc2)nc2c1CN(C(=O)c1ncn3ccccc13)CC2", "observed": "cell-free assay", "method": "competition with immobilised ligand", "tested at": "0.1 µM", "remaining binding": "100%"}
